# Legend:
# [1] = target: T1, Cathepsin K (Homo sapiens, UniProt P43235); assay: Effect of 10 mM of GSH on the inhibitory activity of compound against Cathepsin K, at pH 5.5
# T1 sequence (P43235 whole entry): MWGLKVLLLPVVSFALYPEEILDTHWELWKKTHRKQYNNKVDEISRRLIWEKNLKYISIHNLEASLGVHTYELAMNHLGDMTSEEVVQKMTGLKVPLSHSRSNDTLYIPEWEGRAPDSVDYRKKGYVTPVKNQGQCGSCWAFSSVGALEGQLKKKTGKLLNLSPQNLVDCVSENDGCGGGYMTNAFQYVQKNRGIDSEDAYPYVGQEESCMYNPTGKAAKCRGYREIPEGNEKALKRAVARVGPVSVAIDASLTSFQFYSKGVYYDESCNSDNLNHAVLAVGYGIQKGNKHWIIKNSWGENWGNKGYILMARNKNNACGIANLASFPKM
# In short: (§1)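 Recombinant human cathepsin K IC50 with 10 mM glutathione at pH 5.5 or pH 7.0. Compounds preincubated 30 min with GSH before enzyme addition, then 30 min with enzyme before 25 μM Z-Phe-Arg-pNA. Activity read as OD increase at 405 nm. IC50 fitted to a four-parameter logistic model.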
# [2] = target: T1, Cathepsin K; assay: Inhibitory activity tested against Human Cathepsin K […] using gelatinase assay
# In short: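 Recombinant human cathepsin K gelatinase activity on DQ gelatin, 0.25 mg/mL final. Run in 50 mM MES pH 5.5 with 2.5 mM DTT, 2.5 mM EDTA and 10% DMSO, enzyme 2–4 nM, 30 min compound preincubation. Fluorescein release read at ex 495/em 515 nm. IC50 from a four-parameter logistic fit.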
# [3] = target: T1, Cathepsin K; assay: Effect of 10 mM of GSH on the inhibitory activity against Cathepsin K, at pH 7; in short: as §1
# [4] = target: T1, Cathepsin K; assay: Inhibition of Cathepsin K at pH 7
# In short: (§2)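 Recombinant human cathepsin K IC50 without glutathione at pH 5.5 or 7.0. Compound preincubated 30 min with enzyme, then 25 μM Z-Phe-Arg-pNA added. Activity read as OD increase at 405 nm. Percent inhibition set against a vehicle control. IC50 from a four-parameter logistic fit.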
# [5] = target: T1, Cathepsin K; assay: Inhibition of Cathepsin K at pH 5.5; in short: as §2
# [6] = target: T1, Cathepsin K; assay: Inhibitory activity tested against Human Cathepsin K using Z-Phe-Arg-pNA as substrate
# [7] = target: Procathepsin L (Homo sapiens, UniProt P07711); assay: Inhibitory activity tested against Human Cathepsin L using Z-Phe-Arg-pNA as substrate
# Chain of Procathepsin L (P07711 whole entry): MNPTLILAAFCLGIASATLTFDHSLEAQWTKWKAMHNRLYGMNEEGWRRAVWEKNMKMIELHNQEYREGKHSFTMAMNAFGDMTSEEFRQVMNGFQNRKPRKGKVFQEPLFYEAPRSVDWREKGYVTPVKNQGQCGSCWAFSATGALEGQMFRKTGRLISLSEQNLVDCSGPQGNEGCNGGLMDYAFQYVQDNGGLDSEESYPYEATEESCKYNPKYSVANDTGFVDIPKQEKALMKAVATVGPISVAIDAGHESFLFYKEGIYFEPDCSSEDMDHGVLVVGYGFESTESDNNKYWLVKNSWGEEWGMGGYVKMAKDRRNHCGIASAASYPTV
# [8] = target: Cathepsin B (Homo sapiens, UniProt P07858); assay: Inhibitory activity tested against Human Cathepsin B using Z-Phe-Arg-pNA as substrate
# [9] = target: T1, Cathepsin K; assay: Inhibitory constant against human cathepsin K
# In short: (§3)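 Slow-binding kinetics with cathepsin K (0.1 nM final, added to start the reaction) in 50 mM MES pH 5.5, 2.5 mM DTT, 2.5 mM EDTA, 10% DMSO, room temperature, stirred 1 mL cells. Z-Phe-Arg-AMC at 10-fold below Km (Km 30 μM), fluorescence ex 355/em 460 nm. Progress curves fitted for kobs; Ki, kon, koff averaged over at least three inhibitor concentrations.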
# [10] = target: T2, Cathepsin K (Homo sapiens) (UniProt P43235); assay: Pre-steady-state kinetic parameter for inhibition of human cathepsin K; in short: as §3
# T2 sequence (whole entry): T1 sequence (P43235 whole entry)
# [11] = target: T3, Papain (Carica papaya, UniProt P00784); assay: Inhibitory activity tested against papain at a pH 5.5
# T3 sequence (P00784 whole entry): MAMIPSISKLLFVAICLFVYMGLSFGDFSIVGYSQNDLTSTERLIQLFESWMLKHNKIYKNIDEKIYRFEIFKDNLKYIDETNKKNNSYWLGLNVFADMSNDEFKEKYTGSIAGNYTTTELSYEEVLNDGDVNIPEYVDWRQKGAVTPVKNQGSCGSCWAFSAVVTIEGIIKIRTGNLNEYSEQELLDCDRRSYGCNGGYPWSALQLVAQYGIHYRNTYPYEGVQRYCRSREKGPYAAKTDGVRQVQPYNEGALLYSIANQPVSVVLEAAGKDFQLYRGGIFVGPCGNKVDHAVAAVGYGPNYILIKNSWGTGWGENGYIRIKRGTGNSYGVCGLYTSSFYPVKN
# [12] = Bioavailability after oral administration of 20 mg/kg in rat; type: ADME, organism-based; details: in vivo
# In short: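 Rats dosed orally at 20 mg/kg as a 1% methocel suspension, dosing volume 10 mL/kg; plasma levels followed over time and oral bioavailability derived.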
# [13] = Half life period in rat after (iv) administration; type: ADME, organism-based; details: in vivo
# In short: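 Rats dosed intravenously in PEG-200/water (3:2), dosing volume 1 mL/kg; half-life derived from mean plasma levels.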
Structure (SMILES),IC50 [1],IC50 [2],IC50 [3],IC50 [4],IC50 [5],IC50 [6],IC50 [7],IC50 [8],IC50 [9],Ki [9],k off [10],k on [10],IC50 [11],bioavailability [12],half-life [13]
N#CN1CC(CNC(=O)C2CCCCC2)C1,27 nM,10 nM,> 100000 nM,38 nM,16 nM,,,,,,,,,,
N#CN1CCCC1 [CYANO-PYRROLIDINE],1500 nM,,3400 nM,2300 nM,1630 nM,1000 nM,4000 nM,15000 nM,,,,,,,
N#CN1CCCC1CNS(=O)(=O)c1ccccc1 (stereo not given),,,,,,12100 nM,11500 nM,,,,,,,,
N#CN1CCC(NC(=O)c2ccccc2)C1 (stereo not given),,,,,,370 nM,1750 nM,4200 nM,,,,,,,
N#CN1CCC(COCc2ccccc2)C1 (stereo not given),,,,,,100 nM,150 nM,1100 nM,,,,,,,
N#CN1CC(CNS(=O)(=O)c2ccccc2)C1,,,,,,20 nM,50 nM,300 nM,17 nM,20 nM,0.0028 s⁻¹,141000 M⁻¹ s⁻¹,,,
N#CN1CCC1,480 nM,,> 100000 nM,880 nM,450 nM,100 nM,430 nM,2000 nM,,,,,,,
N#CN1CC(OCc2ccccc2)C1,,,,,,40 nM,100 nM,500 nM,,,,,,,
N#CN1CC(OCC2CCCCC2)C1,,,,,,20 nM,100 nM,500 nM,,,,,,,
N#CN1CC(CNC(=O)c2ccccc2)C1,,,,,,70 nM,650 nM,250 nM,,,,,,,
N#CN1CCC(NC(=O)c2ccc(-c3ccccc3)cc2)C1 (stereo not given),,,,,,290 nM,850 nM,300 nM,,,,,,,
CCN(C#N)CC,,,,,,> 100000 nM,> 100000 nM,> 100000 nM,,,,,,,
N#CN1CCC(NC(=O)OCc2ccccc2)C1 (stereo not given),90 nM,20 nM,150 nM,50 nM,60 nM,40 nM,54 nM,200 nM,40 nM,140 nM,0.0056 s⁻¹,67300 M⁻¹ s⁻¹,,,
N#CN1Cc2cc3ccccc3nc2C1,360 nM,360 nM,11400 nM,280 nM,340 nM,370 nM,450 nM,2300 nM,370 nM,380 nM,0.0025 s⁻¹,6590 M⁻¹ s⁻¹,,,
N#CN1CCCC1CNC(=O)c1ccccc1 (stereo not given),,,,,,13700 nM,23000 nM,75000 nM,,,,,,,
N#CN1CCC(NS(=O)(=O)c2ccccc2)C1 (stereo not given),,18 nM,,,,50 nM,80 nM,1400 nM,81 nM,90 nM,0.0019 s⁻¹,19900 M⁻¹ s⁻¹,230 nM,38%,2 h
N#CN1CCC(CNS(=O)(=O)c2ccccc2)C1 (stereo not given),,,,,,200 nM,350 nM,1500 nM,,,,,,,

# From ChEMBL document CHEMBL1134467, “Novel, nonpeptidic cyanamides as potent and reversible inhibitors of human cathepsins K and L” (J Med Chem, 2001)
